Experimental findings from ChEMBL document CHEMBL1139838 (J Med Chem, 2007) are described below.

Assay [1] concerns the target Delta-type opioid receptor (Mus musculus) (UniProt P32300). The following applies: Vas deferens.
In assay [2] the target is Delta-type opioid receptor (Rattus norvegicus, UniProt P33533). Put plainly: Displacement of [3H]Ile5,6-deltorphin from delta opioid receptor in Wistar rat brain membrane. The class given is cell membranes. A digest of the protocol:
(§1)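 Wistar rat brain membranes in 50 mM Tris·HCl pH 7.4 with 200-300 µg protein. Tritiated ligand at 0.5-1 nM, with fresh unlabeled peptide at 10^-12 to 10^-5 M, for 45 min at 35 °C. Stopped by rapid GF/C filtration and ice-cold buffer washes, then scintillation counting. Nonspecific binding defined with 10 µM naloxone. Duplicates, repeated two or three times, mean ± SEM.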
On the technique in general: Displacement assays read how much labelled ligand stays bound in the presence of the test substance.

A further assay deals with Mu-type opioid receptor (Rattus norvegicus, UniProt P33535). Put plainly: Displacement of [3H]DAMGO from mu opioid receptor in Wistar rat brain membrane. The class given is cell membranes. In short, it runs like this: as §1
The target of assay [3] is Delta-type opioid receptor (Homo sapiens) (UniProt P41143). Put plainly: Activity at human delta opioid receptor expressed in CHO cells by [35S]GTP-gamma-S binding assay. The class given is functional, cell-based.
For assay [4], the target named is Mu-type opioid receptor (Cavia porcellus) (UniProt P97266). The following applies: Ileum.
For assay [5] the target is unchanged. To be noted: Ileum. This is another data set of the same source.

The source made the active and inactive calls. No cut-off for these calls is given here. Where a SMILES comes first, the peptide text is derived from it. [ ]: non-standard residue; d: D form. Tic = O=C(O)[C@@H]1Cc2ccccc2CN1; Cha = N[C@@H](CC1CCCCC1)C(=O)O

Chain of Delta-type opioid receptor (Homo sapiens) (P41143 whole entry): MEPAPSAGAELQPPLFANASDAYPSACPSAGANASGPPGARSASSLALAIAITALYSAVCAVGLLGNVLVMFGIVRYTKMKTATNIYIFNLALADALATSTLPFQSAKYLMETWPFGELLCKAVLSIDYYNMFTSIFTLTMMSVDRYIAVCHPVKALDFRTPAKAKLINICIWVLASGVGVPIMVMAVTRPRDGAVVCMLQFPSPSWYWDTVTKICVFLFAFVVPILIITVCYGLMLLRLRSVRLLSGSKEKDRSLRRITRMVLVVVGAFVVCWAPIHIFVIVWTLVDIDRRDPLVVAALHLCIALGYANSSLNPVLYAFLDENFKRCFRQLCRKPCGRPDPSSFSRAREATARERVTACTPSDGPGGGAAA
Chain of Mu-type opioid receptor (Cavia porcellus) (P97266 whole entry): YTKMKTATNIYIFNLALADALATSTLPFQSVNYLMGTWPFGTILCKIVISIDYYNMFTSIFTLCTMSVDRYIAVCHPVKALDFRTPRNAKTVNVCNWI
Chain of Delta-type opioid receptor (P33533 whole entry): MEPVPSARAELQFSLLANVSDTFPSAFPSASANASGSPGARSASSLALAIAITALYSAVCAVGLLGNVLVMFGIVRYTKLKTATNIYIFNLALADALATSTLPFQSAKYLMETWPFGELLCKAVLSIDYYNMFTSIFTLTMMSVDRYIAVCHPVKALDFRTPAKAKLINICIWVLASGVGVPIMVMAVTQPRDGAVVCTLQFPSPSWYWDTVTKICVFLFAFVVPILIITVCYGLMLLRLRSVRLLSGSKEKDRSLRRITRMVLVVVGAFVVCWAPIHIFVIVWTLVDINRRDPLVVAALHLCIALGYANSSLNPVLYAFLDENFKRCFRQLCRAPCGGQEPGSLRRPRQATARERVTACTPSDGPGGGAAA
Chain of Mu-type opioid receptor (P33535 whole entry): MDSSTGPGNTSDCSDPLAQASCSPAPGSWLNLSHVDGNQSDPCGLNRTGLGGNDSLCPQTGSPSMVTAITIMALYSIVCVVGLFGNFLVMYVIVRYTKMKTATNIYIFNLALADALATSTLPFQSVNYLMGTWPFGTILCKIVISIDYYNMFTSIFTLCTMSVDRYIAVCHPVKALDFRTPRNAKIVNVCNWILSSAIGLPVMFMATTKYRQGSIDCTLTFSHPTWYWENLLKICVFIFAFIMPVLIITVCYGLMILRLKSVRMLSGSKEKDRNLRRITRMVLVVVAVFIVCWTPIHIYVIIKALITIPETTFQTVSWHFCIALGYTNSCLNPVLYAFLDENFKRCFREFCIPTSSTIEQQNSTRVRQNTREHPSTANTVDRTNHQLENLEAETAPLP
Chain of Delta-type opioid receptor (Mus musculus) (P32300 whole entry): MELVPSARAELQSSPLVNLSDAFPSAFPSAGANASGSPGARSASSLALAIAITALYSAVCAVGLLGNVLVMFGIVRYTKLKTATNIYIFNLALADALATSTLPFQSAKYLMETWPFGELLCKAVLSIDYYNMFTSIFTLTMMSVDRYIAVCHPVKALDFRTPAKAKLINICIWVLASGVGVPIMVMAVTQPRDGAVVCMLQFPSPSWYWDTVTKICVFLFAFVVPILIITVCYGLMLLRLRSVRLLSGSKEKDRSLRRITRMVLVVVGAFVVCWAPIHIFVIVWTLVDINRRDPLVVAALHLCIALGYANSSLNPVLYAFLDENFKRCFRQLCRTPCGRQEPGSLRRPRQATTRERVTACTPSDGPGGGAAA

`N[C@@H](Cc1ccc(O)cc1)C(=O)N1Cc2ccccc2C[C@H]1C(=O)N[C@@H](CC1CCCCC1)C(=O)N[C@@H](Cc1ccccc1)C(=O)O` (H-Y[Tic][Cha]F-OH) returned a Ke in assay [1] of 0.44 nM. The values for the Ki (in assay [2]; on Mu-type opioid receptor) were 0.61 nM and 3600 nM, respectively.

As for `Cc1cc(O)cc(C)c1C[C@H](N)C(=O)N1Cc2ccccc2C[C@H]1C(=O)N[C@@H](C(=O)N[C@@H](Cc1ccccc1)C(=O)O)[C@@H](C)C1CCCCC1`, the values for the Ki (in assay [2]; at Mu-type opioid receptor) were 1.5 nM and 55 nM, respectively.

On to `Cc1cc(O)cc(C)c1C[C@H](N)C(=O)N1Cc2ccccc2CC1C(=O)N[C@H](C(=O)N[C@@H](Cc1ccccc1)C(N)=O)[C@@H](C)C1CCCCC1` (stereo partly drawn), for which the figures for the Ke in assay [1] and in assay [4] were 0.77 nM and 340 nM, respectively. The outcome in assay [3] was inactive.

As for `Cc1cc(O)cc(C)c1C[C@H](N)C(=O)N1Cc2ccccc2C[C@H]1C(=O)N[C@@H](C(=O)N[C@@H](Cc1ccccc1)C(N)=O)[C@H](C)C1CCCCC1`, the Ki (commonly the equilibrium dissociation constant of an inhibitor or competing ligand from its target) in assay [2] was 13 nM; on Mu-type opioid receptor it was 290 nM.

As for `Cc1cc(O)cc(C)c1C[C@H](N)C(=O)N1Cc2ccccc2CC1C(=O)N[C@H](C(=O)N[C@@H](Cc1ccccc1)C(=O)O)[C@H](C)C1CCCCC1` (stereo partly drawn), in assay [1], the Ke was 0.81 nM. Also, the result in assay [3] was inactive. In addition, the 30% effect level in assay [5] (IC30) was put at 150 nM.

`NC(=O)[C@H](Cc1ccccc1)NC(=O)[C@H](Cc1ccccc1)NC(=O)[C@@H]1Cc2ccccc2CN1C(=O)[C@H](N)Cc1ccc(O)cc1`: the Ke came out at 18 nM in assay [1] and 1700 nM in assay [5].

For the molecule `Cc1cc(O)cc(C)c1C[C@@H](N)C(=O)N1Cc2ccccc2C[C@H]1C(=O)N[C@@H](Cc1ccccc1)C(=O)N[C@@H](Cc1ccccc1)C(=O)O`, the Ke in assay [1] was 0.2 nM.

Take `Cc1cc(O)cc(C)c1C[C@H](N)C(=O)N1Cc2ccccc2C[C@H]1C(=O)N[C@@H](C(=O)N[C@@H](Cc1ccccc1)C(=O)O)[C@H](C)C1CCCCC1`: the values for the Ki (in assay [2]; at Mu-type opioid receptor) were 2 nM and 580 nM, respectively.

As to `N[C@@H](Cc1ccc(O)cc1)C(=O)N1Cc2ccccc2C[C@H]1C(=O)N[C@@H](Cc1ccccc1)C(=O)N[C@@H](Cc1ccccc1)C(=O)O` (H-Y[Tic]FF-OH), the Ke in assay [1] is 4.8 nM; in assay [5] it was > 10000 nM.

As to `Cc1cc(O)cc(C)c1C[C@H](N)C(=O)N1Cc2ccccc2CC1C(=O)N[C@@H](C(=O)N[C@@H](Cc1ccccc1)C(=O)O)[C@@H](C)C1CCCCC1` (stereo partly drawn), the Ke in assay [1] stood at 0.11 nM; in assay [4] it was 19 nM. Moreover, in assay [3], the outcome was inactive.

For `Cc1cc(O)cc(C)c1C[C@H](N)C(=O)N1Cc2ccccc2CC1C(=O)N[C@@H](C(=O)N[C@@H](Cc1ccccc1)C(N)=O)[C@@H](C)C1CCCCC1` (stereo partly drawn), the Ke in assay [1] worked out at 1.94 nM; in assay [4], 120 nM. Further, the outcome in assay [3] was inactive.

With `Cc1cc(O)cc(C)c1C[C@H](N)C(=O)N1Cc2ccccc2C[C@H]1C(=O)N[C@@H](C(=O)N[C@@H](Cc1ccccc1)C(N)=O)[C@@H](C)C1CCCCC1`, the Ki in assay [2] came to 7 nM; at Mu-type opioid receptor, 200 nM.

Take `Cc1cc(O)cc(C)c1C[C@H](N)C(=O)N1Cc2ccccc2CC1C(=O)N[C@H](C(=O)N[C@@H](Cc1ccccc1)C(N)=O)[C@H](C)C1CCCCC1` (stereo partly drawn): the Ke in assay [1] is 0.68 nM. In addition, the outcome in assay [3] was inactive. The molecule further displayed an IC40 in assay [5] of 110 nM.

`Cc1cc(O)cc(C)c1C[C@H](N)C(=O)N1Cc2ccccc2C[C@H]1C(=O)N[C@H](C(=O)N[C@@H](Cc1ccccc1)C(=O)O)[C@@H](C)C1CCCCC1`: the Ki in assay [2] is 0.48 nM; at Mu-type opioid receptor, 1400 nM.

With `Cc1cc(O)cc(C)c1C[C@H](N)C(=O)N1Cc2ccccc2CC1C(=O)N[C@@H](C(=O)N[C@@H](Cc1ccccc1)C(N)=O)[C@H](C)C1CCCCC1` (stereo partly drawn), the Ke in assay [1] worked out at 1.7 nM; in assay [4] it was 670 nM. Moreover, the outcome in assay [3] was inactive.

For `Cc1cc(O)cc(C)c1C[C@H](N)C(=O)N1Cc2ccccc2C[C@H]1C(=O)N[C@H](C(=O)N[C@@H](Cc1ccccc1)C(N)=O)[C@H](C)C1CCCCC1`, the Ki worked out at 4.1 nM in assay [2] and 170 nM on Mu-type opioid receptor.

In the case of `Cc1cc(O)cc(C)c1C[C@H](N)C(=O)N1Cc2ccccc2C[C@H]1C(=O)N[C@H](C(=O)N[C@@H](Cc1ccccc1)C(N)=O)[C@@H](C)C1CCCCC1`, the inhibition constant Ki came out at 4 nM in assay [2] and 330 nM on Mu-type opioid receptor.

Consider `Cc1cc(O)cc(C)c1C[C@H](N)C(=O)N1Cc2ccccc2C[C@H]1C(=O)N[C@H](C(=O)N[C@@H](Cc1ccccc1)C(=O)O)[C@H](C)C1CCCCC1`, for which the Ki is 2 nM in assay [2] and 280 nM on Mu-type opioid receptor.

Take `Cc1cc(O)cc(C)c1C[C@H](N)C(=O)N1Cc2ccccc2CC1C(=O)N[C@@H](C(=O)N[C@@H](Cc1ccccc1)C(=O)O)[C@H](C)C1CCCCC1` (stereo partly drawn): the Ke in assay [1] stood at 0.55 nM; in assay [4], 290 nM. In assay [3], the outcome was inactive.

`Cc1cc(O)cc(C)c1C[C@H](N)C(=O)N1Cc2ccccc2CC1C(=O)N[C@H](C(=O)N[C@@H](Cc1ccccc1)C(=O)O)[C@@H](C)C1CCCCC1` (stereo partly drawn): the Ke in assay [1] was found to be 0.24 nM; in assay [4] it was 970 nM. Further, the outcome in assay [3] was inactive.
